Assay results from ChEMBL document CHEMBL2429816, “Synthesis and binding affinity of new 1,4-disubstituted triazoles as potential dopamine D(3) receptor ligands” (Bioorg Med Chem Lett, 2013).

Key:
[1] = molecular target: Dopamine receptors; D3 & D4 (Homo sapiens) (UniProt P35462+P21917); assay: Selectivity ratio of Ki for cloned human dopamine D4 receptor to Ki for cloned human dopamine D3 receptor
Homo sapiens [2] = organism: Homo sapiens; assay: Selectivity ratio of Ki for cloned human dopamine D2 receptor to Ki for cloned human dopamine D3 receptor
D(4) dopamine receptor = molecular target: T1, D(4) dopamine receptor (Homo sapiens, UniProt P21917); assay: Displacement of [3H]-spiperone from cloned human dopamine D4 receptor
T1 sequence (P21917 whole entry): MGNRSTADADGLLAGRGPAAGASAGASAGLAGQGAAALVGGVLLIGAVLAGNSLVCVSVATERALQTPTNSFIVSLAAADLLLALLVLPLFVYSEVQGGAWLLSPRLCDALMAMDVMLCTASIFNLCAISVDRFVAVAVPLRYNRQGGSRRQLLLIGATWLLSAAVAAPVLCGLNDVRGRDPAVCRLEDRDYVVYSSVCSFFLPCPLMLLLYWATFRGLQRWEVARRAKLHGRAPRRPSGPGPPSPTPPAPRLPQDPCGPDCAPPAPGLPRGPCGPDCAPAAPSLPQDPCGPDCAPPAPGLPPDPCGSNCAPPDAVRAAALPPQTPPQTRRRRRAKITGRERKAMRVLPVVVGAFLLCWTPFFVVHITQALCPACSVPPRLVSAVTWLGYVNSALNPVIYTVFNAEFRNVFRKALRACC
How it was run: (§1)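 Competition binding at human receptor subtypes by the group's earlier procedure. Ki was calculated from displacement data by the Cheng–Prusoff equation.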

D(2) dopamine receptor = D(2) dopamine receptor (Homo sapiens, UniProt P14416); assay: Displacement of [3H]-spiperone from cloned human dopamine D2 receptor; how it was run: as §1
[3] = molecular target: D(1A) dopamine receptor (Homo sapiens) (UniProt P21728); assay: Displacement of [3H]-SCH23390 from cloned human dopamine D1 receptor at 1 uM relative to control
How it was run: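 Competition binding at the human D1 receptor. Compounds with little affinity are reported as percent inhibition at the highest concentration tested.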

D(3) dopamine receptor [4] = molecular target: T2, D(3) dopamine receptor (Homo sapiens, UniProt P35462); assay: Antagonist activity at human dopamine D3 receptor assessed as [35S]GTPgammaS binding preincubated for 15 mins followed by [35S]GTPgammaS addition measured after 40 mins; format: functional
D(3) dopamine receptor [5] = molecular target: T2, D(3) dopamine receptor; assay: Displacement of [3H]-spiperone from cloned human dopamine D3 receptor; how it was run: as §1
[6] = molecular target: Dopamine receptor D2 and D3 (Rattus norvegicus) (UniProt P19020+P61169); assay: Selectivity ratio of Ki for rat dopamine D2 receptor to Ki for rat dopamine D3 receptor
D(3) dopamine receptor [7] = molecular target: D(3) dopamine receptor (Rattus norvegicus, UniProt P19020); assay: Displacement of [3H]spiperone from rat dopamine D3 receptor expressed in sf9 cells after 60 mins
Homo sapiens [8] = organism: Homo sapiens; assay: Selectivity ratio of Ki for dopamine D2 receptor (unknown origin) to Ki for dopamine D3 receptor (unknown origin)
How it was run: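 Radioligand competition binding at human D2 and D3 receptors. Ki was derived from displacement data using the Cheng–Prusoff equation. The selectivity value is the D2 Ki divided by the D3 Ki.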

Chain of Dopamine receptors; D3 & D4 (Homo sapiens) (P35462 whole entry, looked up, one chain of several): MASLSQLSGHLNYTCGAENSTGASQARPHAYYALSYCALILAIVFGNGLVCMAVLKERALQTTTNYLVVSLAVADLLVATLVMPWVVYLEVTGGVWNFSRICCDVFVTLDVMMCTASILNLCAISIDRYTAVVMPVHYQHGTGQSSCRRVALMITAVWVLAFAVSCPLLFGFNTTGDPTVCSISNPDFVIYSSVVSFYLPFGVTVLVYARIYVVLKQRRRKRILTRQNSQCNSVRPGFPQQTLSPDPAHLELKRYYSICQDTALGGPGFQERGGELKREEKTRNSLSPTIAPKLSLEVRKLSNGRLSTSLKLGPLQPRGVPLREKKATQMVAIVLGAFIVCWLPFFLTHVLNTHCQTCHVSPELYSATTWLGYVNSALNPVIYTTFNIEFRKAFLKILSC
Chain of D(1A) dopamine receptor (Homo sapiens) (P21728 whole entry): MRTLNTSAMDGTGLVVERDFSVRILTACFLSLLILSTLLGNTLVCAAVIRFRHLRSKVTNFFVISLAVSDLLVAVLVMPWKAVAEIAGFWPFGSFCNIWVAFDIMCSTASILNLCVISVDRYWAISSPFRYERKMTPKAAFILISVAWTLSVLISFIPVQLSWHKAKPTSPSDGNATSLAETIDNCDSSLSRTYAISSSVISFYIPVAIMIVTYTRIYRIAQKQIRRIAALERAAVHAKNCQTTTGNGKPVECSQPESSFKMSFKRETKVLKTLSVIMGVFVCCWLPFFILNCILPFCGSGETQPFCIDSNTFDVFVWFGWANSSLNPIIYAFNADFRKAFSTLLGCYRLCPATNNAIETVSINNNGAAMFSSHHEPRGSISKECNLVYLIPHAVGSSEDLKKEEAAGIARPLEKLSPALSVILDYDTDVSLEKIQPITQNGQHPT
T2 sequence (P35462 whole entry): as the sequence (P35462 whole entry, looked up, one chain of several) above
Chain of D(2) dopamine receptor (P14416 whole entry): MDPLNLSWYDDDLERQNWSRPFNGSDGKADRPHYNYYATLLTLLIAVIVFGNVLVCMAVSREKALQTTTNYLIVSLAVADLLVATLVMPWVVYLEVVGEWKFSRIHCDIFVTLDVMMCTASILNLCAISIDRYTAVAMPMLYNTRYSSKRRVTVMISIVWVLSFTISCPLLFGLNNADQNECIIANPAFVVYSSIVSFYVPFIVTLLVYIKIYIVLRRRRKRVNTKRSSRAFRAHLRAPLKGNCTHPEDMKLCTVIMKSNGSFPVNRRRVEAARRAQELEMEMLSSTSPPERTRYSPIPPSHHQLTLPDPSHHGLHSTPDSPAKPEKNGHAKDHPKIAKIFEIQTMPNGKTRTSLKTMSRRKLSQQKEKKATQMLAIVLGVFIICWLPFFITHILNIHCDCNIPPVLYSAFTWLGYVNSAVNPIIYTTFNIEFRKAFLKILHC
Chain of Dopamine receptor D2 and D3 (Rattus norvegicus) (P19020 whole entry, looked up): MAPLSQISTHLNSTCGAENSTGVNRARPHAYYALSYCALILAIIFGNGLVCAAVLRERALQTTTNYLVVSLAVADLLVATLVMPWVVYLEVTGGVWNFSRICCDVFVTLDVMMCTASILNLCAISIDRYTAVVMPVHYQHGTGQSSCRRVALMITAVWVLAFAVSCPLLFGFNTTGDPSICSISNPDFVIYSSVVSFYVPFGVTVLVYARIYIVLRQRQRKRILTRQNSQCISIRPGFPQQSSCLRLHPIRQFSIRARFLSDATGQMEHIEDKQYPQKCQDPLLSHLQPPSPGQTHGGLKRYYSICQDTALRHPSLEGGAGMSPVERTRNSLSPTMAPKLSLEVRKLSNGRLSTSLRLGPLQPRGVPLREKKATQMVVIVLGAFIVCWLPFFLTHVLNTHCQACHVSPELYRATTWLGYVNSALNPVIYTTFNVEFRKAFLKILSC
Chain of Dopamine receptor D2 and D3 (Rattus norvegicus) (P61169 whole entry, looked up): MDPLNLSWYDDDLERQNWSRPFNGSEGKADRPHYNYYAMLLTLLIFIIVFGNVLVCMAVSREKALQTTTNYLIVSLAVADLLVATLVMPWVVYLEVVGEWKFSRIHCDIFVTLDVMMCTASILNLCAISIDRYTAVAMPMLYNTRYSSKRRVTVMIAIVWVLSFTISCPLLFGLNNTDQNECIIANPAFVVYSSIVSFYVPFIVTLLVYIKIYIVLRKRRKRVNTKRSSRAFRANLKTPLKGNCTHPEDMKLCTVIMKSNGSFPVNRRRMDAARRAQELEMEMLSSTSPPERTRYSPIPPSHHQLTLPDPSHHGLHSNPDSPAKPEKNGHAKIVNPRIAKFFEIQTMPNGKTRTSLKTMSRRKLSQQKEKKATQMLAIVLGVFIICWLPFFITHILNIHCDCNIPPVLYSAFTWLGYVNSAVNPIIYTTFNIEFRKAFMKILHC
Chain of D(3) dopamine receptor (Rattus norvegicus, UniProt P19020) (P19020 whole entry): as the sequence (P19020 whole entry, looked up) above

| Ratio Ki [1] | Ratio Ki (Homo sapiens [2]) | Ki (D(4) dopamine receptor) [nM] | Ki (D(2) dopamine receptor) [nM] | inhibition [3] [%] | Kb (D(3) dopamine receptor [4]) [nM] | Ki (D(3) dopamine receptor [5]) [nM] | Ratio Ki [6] | Ki (D(3) dopamine receptor [7]) [nM] | SMILES | Ratio Ki (Homo sapiens [8]) |
| --- | --- | --- | --- | --- | --- | --- | --- | --- | --- | --- |
| 197 | 73.6 | 532 | 199 | 38.4 | 1.4 | 2.7 | – | – | COc1ccccc1N1CCN(CCCCn2cc(-c3ccc(N)cc3)nn2)CC1 | – |
| 7.9 | 2.8 | 639 | 228 | 39.4 | – | 81.2 | – | – | COc1ccccc1N1CCN(CCCCn2cc(-c3ccccc3)nn2)CC1 | – |
| 9.8 | 5.3 | 395 | 212 | 44.3 | – | 40.1 | – | – | COc1ccc(-c2cn(CCCCN3CCN(c4ccccc4OC)CC3)nn2)cc1 | – |
| – | – | – | – | – | – | – | 1800 | 1.6 | NC(=O)c1cccc(N2CCN(CCCCNC(=O)c3ccc(Br)cc3)CC2)c1 | – |
| 14.3 | 1.4 | 1900 | 181 | 40.9 | – | 132 | – | – | COc1ccccc1N1CCN(CCCCn2cc(-c3cccnc3)nn2)CC1 | – |
| 3.5 | 2 | 387 | 227 | 44.3 | – | 111 | – | – | COc1ccccc1N1CCN(CCCCn2cc(-c3ccc(Br)cc3)nn2)CC1 | – |
| 3.2 | 1 | 426 | 137 | 50 | – | 135 | – | – | COc1ccccc1N1CCN(CCCCn2cc(-c3ccc(-c4cnco4)cc3)nn2)CC1 | – |
| – | – | – | – | – | – | – | – | – | CCCN[C@H]1CCc2nc(N)sc2C1 [PRAMIPEXOLE] | 72 |
